From ChEMBL document CHEMBL1240380, “Acinetobacter baumannii increases tolerance to antibiotics in response to monovalent cations” (Antimicrob Agents Chemother, 2010)
Active and inactive are the calls of the source.

Legend:
Acinetobacter baumannii [1] = test: Antibacterial activity against Acinetobacter baumannii isolate 2824 isolated from human urine; type: functional, organism-based
Acinetobacter baumannii [2] = test: Antibacterial activity against Acinetobacter baumannii isolate 510 isolated from human sputum; type: functional, organism-based
Acinetobacter baumannii [3] = test: Antibacterial activity against Acinetobacter baumannii isolate 5191 isolated from human urine; type: functional, organism-based
Acinetobacter baumannii [4] = test: Antibacterial activity against Acinetobacter baumannii isolate 4860 isolated from human urine; type: functional, organism-based
Acinetobacter baumannii [5] = test: Antibacterial activity against Acinetobacter baumannii isolate 2898 isolated from human ankle; type: functional, organism-based
Acinetobacter baumannii [6] = test: Antibacterial activity against Acinetobacter baumannii isolate 5191 using MHB medium after 24 hrs; type: functional, organism-based
Outline: (§1)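 MIC by CLSI broth microdilution in MHB, with the medium supplemented with 150 mM NaCl where indicated. The read-out was taken after 24 h of drug exposure.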

Acinetobacter baumannii [7] = test: Antibacterial activity against Acinetobacter baumannii isolate 2824 using MHB medium with 150 mM NaCl after 24 hrs; type: functional, organism-based; outline: as §1
Acinetobacter baumannii [8] = test: Antibacterial activity against Acinetobacter baumannii isolate 2898 using MHB medium with 150 mM NaCl assessed as bacterial growth at 0.75 mg/L after 12 hrs; type: functional, organism-based
Outline: (§2)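 Overnight cultures were diluted 1:100 in NaCl-free MHB and grown to OD600 0.4. They were then diluted to 10^5 CFU/ml in MHB with or without 150 mM NaCl, plus or minus antibiotic. Growth was run in triplicate for 12 h at 37°C with shaking at 180 rpm, and OD600 was read every 2 h.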

Acinetobacter baumannii [9] = test: Antibacterial activity against Acinetobacter baumannii using MHB medium assessed as bacterial growth at 0.75 mg/L in presence of 150 mM of KCl; type: functional, organism-based
Outline: as §2, with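 “Growth-curve challenge with 150 mM KCl in place of NaCl. Overnight” for “Overnight”, “KCl,” for “NaCl,”, “plus” for “plus or minus”, “Cultures ran” for “Growth was run”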

Acinetobacter baumannii [10] = test: Antibacterial activity against Acinetobacter baumannii isolate 4860 using MHB medium after 24 hrs; type: functional, organism-based; outline: as §1
Acinetobacter baumannii [11] = test: Antibacterial activity against Acinetobacter baumannii isolate 2898 using MHB medium after 24 hrs; type: functional, organism-based; outline: as §1
Acinetobacter baumannii [12] = test: Antibacterial activity against Acinetobacter baumannii ATCC 17978 using MHB medium with 150 mM NaCl assessed as bacterial growth at 0.75 mg/L after 12 hrs; type: functional, organism-based; outline: as §2
Acinetobacter baumannii [13] = test: Antibacterial activity against Acinetobacter baumannii ATCC 17978 using MHB medium after 24 hrs; type: functional; outline: as §1
Acinetobacter baumannii [14] = test: Antibacterial activity against Acinetobacter baumannii isolate 4860 using MHB medium with 150 mM NaCl after 24 hrs; type: functional, organism-based; outline: as §1
Acinetobacter baumannii [15] = test: Antibacterial activity against Acinetobacter baumannii ATCC 17978 using MHB medium assessed as bacterial growth at 0.75 mg/L after 12 hrs; type: functional, organism-based; outline: as §2
Acinetobacter baumannii [16] = test: Antibacterial activity against Acinetobacter baumannii isolate 2824 using MHB medium with 150 mM NaCl assessed as bacterial growth at 0.75 mg/L after 12 hrs; type: functional, organism-based; outline: as §2
Acinetobacter baumannii [17] = test: Antibacterial activity against Acinetobacter baumannii isolate 5191 using MHB medium with 150 mM NaCl after 24 hrs; type: functional, organism-based; outline: as §1
Acinetobacter baumannii [18] = test: Antibacterial activity against Acinetobacter baumannii ATCC 17978 assessed as bacterial growth at 0.75 mg/L in presence of 150 mM NaCl; type: functional; outline: as §2
Acinetobacter baumannii [19] = test: Antibacterial activity against Acinetobacter baumannii using MHB medium assessed as bacterial growth at 1.5 mg/L after 12 hrs in presence of 30 mg/L efflux pump inhibitor PAbetaN; type: functional, organism-based
Acinetobacter baumannii [20] = test: Antibacterial activity against Acinetobacter baumannii isolate 510 using MHB medium with 150 mM NaCl assessed as bacterial growth at 0.75 mg/L after 12 hrs; type: functional, organism-based; outline: as §2
Acinetobacter baumannii [21] = test: Antibacterial activity against Acinetobacter baumannii using MHB medium with NaCl in presence of efflux pump inhibitor PAbetaN; type: functional, organism-based
Outline: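 Cells in MHB with or without 150 mM NaCl were pretreated with 60 mg/liter PAβN for 30 min at room temperature before antibiotic was added. Cultures at 10^5 CFU/ml were then grown in triplicate for 12 h at 37°C with shaking at 180 rpm, and OD600 was monitored every 2 h.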

Acinetobacter baumannii [22] = test: Antibacterial activity against Acinetobacter baumannii isolate 2898 using MHB medium with 150 mM NaCl after 24 hrs; type: functional, organism-based; outline: as §1
Acinetobacter baumannii [23] = test: Antibacterial activity against Acinetobacter baumannii isolate 510 using MHB medium with 150 mM NaCl after 24 hrs; type: functional, organism-based; outline: as §1
Acinetobacter baumannii [24] = test: Antibacterial activity against Acinetobacter baumannii isolate 510 using MHB medium assessed as bacterial growth at 0.75 mg/L after 12 hrs; type: functional, organism-based; outline: as §2
Acinetobacter baumannii [25] = test: Antibacterial activity against Acinetobacter baumannii isolate 2898 using MHB medium assessed as bacterial growth at 0.75 mg/L after 12 hrs; type: functional, organism-based; outline: as §2
Acinetobacter baumannii [26] = test: Antibacterial activity against Acinetobacter baumannii isolate 4860 using MHB medium assessed as bacterial growth at 0.75 mg/L after 12 hrs; type: functional, organism-based; outline: as §2
Acinetobacter baumannii [27] = test: Antibacterial activity against Acinetobacter baumannii using MHB medium with 150 mM assessed as bacterial growth at 1.5 mg/L after 12 hrs in presence of 30 mg/L efflux pump inhibitor PAbetaN; type: functional, organism-based
Acinetobacter baumannii [28] = test: Antibacterial activity against Acinetobacter baumannii isolate 4860 using MHB medium with 150 mM NaCl assessed as bacterial growth at 0.75 mg/L after 12 hrs; type: functional, organism-based; outline: as §2
Acinetobacter baumannii [29] = test: Antibacterial activity against Acinetobacter baumannii isolate 5191 using MHB medium with 150 mM NaCl assessed as bacterial growth at 0.75 mg/L after 12 hrs; type: functional, organism-based; outline: as §2
Acinetobacter baumannii [30] = test: Antibacterial activity against Acinetobacter baumannii isolate 2824 using MHB medium assessed as bacterial growth at 0.75 mg/L after 12 hrs; type: functional, organism-based; outline: as §2
Acinetobacter baumannii [31] = test: Antibacterial activity against Acinetobacter baumannii isolate 510 using MHB medium after 24 hrs; type: functional, organism-based; outline: as §1
Acinetobacter baumannii [32] = test: Antibacterial activity against Acinetobacter baumannii isolate 5191 using MHB medium assessed as bacterial growth at 0.75 mg/L after 12 hrs; type: functional, organism-based; outline: as §2
Acinetobacter baumannii [33] = test: Antibacterial activity against Acinetobacter baumannii isolate 2824 using MHB medium after 24 hrs; type: functional, organism-based; outline: as §1
Acinetobacter baumannii [34] = test: Antibacterial activity against Acinetobacter baumannii ATCC 17978 using MHB medium with 150 mM NaCl after 24 hrs; type: functional; outline: as §1
Acinetobacter baumannii [35] = test: Antibacterial activity against Acinetobacter baumannii ATCC 17978 isolated from human CSF; type: functional, organism-based
Acinetobacter baumannii [36] = test: Antibacterial activity against Acinetobacter baumannii ATCC 17978 assessed as bacterial growth at 1.125 mg/L in presence of 150 mM NaCl; type: functional
Outline: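 Strain grown overnight, diluted 1:100 in MHB without NaCl and grown to OD600 0.4. Then diluted to 10^5 CFU/ml in MHB supplemented with 150 mM NaCl, with or without gentamicin 1.125 mg/liter. Incubated 12 h at 37°C with shaking at 180 rpm, in triplicate. Growth followed by OD600 every 2 h.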

Acinetobacter baumannii [37] = test: Antibacterial activity against Acinetobacter baumannii using MHB medium assessed as bacterial growth at 0.09 mg/L in presence of 150 mM of KCl; type: functional, organism-based
Outline: as §2, with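 “Growth-curve challenge with 150 mM KCl in place of NaCl. Overnight” for “Overnight”, “KCl,” for “NaCl,”, “plus” for “plus or minus”, “Cultures ran” for “Growth was run”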

Acinetobacter baumannii [38] = test: Antibacterial activity against Acinetobacter baumannii ATCC 17978 assessed as bacterial growth at 0.09 mg/L in presence of 150 mM NaCl; type: functional, organism-based; outline: as §2
Acinetobacter baumannii [39] = test: Antibacterial activity against Acinetobacter baumannii ATCC 17978 assessed as bacterial growth at 0.0625 mg/L in presence of 150 mM NaCl; type: functional; outline: as §2

CO/N=C(\C(=O)N[C@@H]1C(=O)N2C(C(=O)O)=C(COC(C)=O)CS[C@H]12)c1csc(N)n1
inactive: Activity (Acinetobacter baumannii [1]) | Activity (Acinetobacter baumannii [2]) | Activity (Acinetobacter baumannii [3]) | Activity (Acinetobacter baumannii [4]) | Activity (Acinetobacter baumannii [5])

COLISTIN
inactive: Activity (Acinetobacter baumannii [8]) | Activity (Acinetobacter baumannii [9]) | Activity (Acinetobacter baumannii [12]) | Activity (Acinetobacter baumannii [16]) | Activity (Acinetobacter baumannii [18]) | Activity (Acinetobacter baumannii [19]) | Activity (Acinetobacter baumannii [20]) | Activity (Acinetobacter baumannii [27]) | Activity (Acinetobacter baumannii [28]) | Activity (Acinetobacter baumannii [29])
0.75 mg/L: MIC (Acinetobacter baumannii [6]) | MIC (Acinetobacter baumannii [13]) | MIC (Acinetobacter baumannii [31]) | MIC (Acinetobacter baumannii [33])
1.5 mg/L: MIC (Acinetobacter baumannii [7]) | MIC (Acinetobacter baumannii [14]) | MIC (Acinetobacter baumannii [17]) | MIC (Acinetobacter baumannii [22]) | MIC (Acinetobacter baumannii [23]) | MIC (Acinetobacter baumannii [34])
1 mg/L: MIC (Acinetobacter baumannii [11])
> 4 mg/L: MIC (Acinetobacter baumannii [21])
2 mg/L: MIC (Acinetobacter baumannii [10])
active: Activity (Acinetobacter baumannii [15]) | Activity (Acinetobacter baumannii [24]) | Activity (Acinetobacter baumannii [25]) | Activity (Acinetobacter baumannii [26]) | Activity (Acinetobacter baumannii [30]) | Activity (Acinetobacter baumannii [32])

CN(C)[C@@H]1C(O)=C(C(N)=O)C(=O)[C@@]2(O)C(O)=C3C(=O)c4c(O)cccc4[C@@](C)(O)[C@H]3C[C@@H]12
inactive: Activity (Acinetobacter baumannii [1]) | Activity (Acinetobacter baumannii [3]) | Activity (Acinetobacter baumannii [4])

GENTAMICIN
inactive: Activity (Acinetobacter baumannii [1]) | Activity (Acinetobacter baumannii [2]) | Activity (Acinetobacter baumannii [3]) | Activity (Acinetobacter baumannii [4]) | Activity (Acinetobacter baumannii [5]) | Activity (Acinetobacter baumannii [36])
active: Activity (Acinetobacter baumannii [35])

C[C@H]1COc2c(N3CCN(C)CC3)c(F)cc3c(=O)c(C(=O)O)cn1c23
inactive: Activity (Acinetobacter baumannii [37]) | Activity (Acinetobacter baumannii [1]) | Activity (Acinetobacter baumannii [3]) | Activity (Acinetobacter baumannii [38]) | Activity (Acinetobacter baumannii [4])

CO/N=C(\C(=O)N[C@@H]1C(=O)N2C(C(=O)[O-])=C(C[N+]3(C)CCCC3)CS[C@H]12)c1csc(N)n1
active: Activity (Acinetobacter baumannii [35])
inactive: Activity (Acinetobacter baumannii [1]) | Activity (Acinetobacter baumannii [2]) | Activity (Acinetobacter baumannii [3]) | Activity (Acinetobacter baumannii [4]) | Activity (Acinetobacter baumannii [5])

C[C@@H](O)[C@H]1C(=O)N2C(C(=O)O)=C(SCCNC=N)C[C@H]12
inactive: Activity (Acinetobacter baumannii [39])
active: Activity (Acinetobacter baumannii [1]) | Activity (Acinetobacter baumannii [2]) | Activity (Acinetobacter baumannii [3]) | Activity (Acinetobacter baumannii [35]) | Activity (Acinetobacter baumannii [4]) | Activity (Acinetobacter baumannii [5])
